High-throughput results: PubChem BioAssay, Broad Institute
Rows were chosen to be rich in hits. Some 2.5% of all compounds tested hit in one or more screens of this group.
FGF22 binding – FGF22 (human) thermal shift binding; recombinant FGF22 thermal shift, SYPRO orange fluorescence; percent of sucrose octasulfate shift, DMSO zero; 1.5% of 340,000 active; Q9HCT0; activity (Tm shift, normalised), % at 9.99 µM;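 active = mean Tm shift, scaled 0 neutral to 100 positive control, at about 1.3% or above, every replicate too, limit read from the data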
Target sequence (Q9HCT0 whole entry, looked up): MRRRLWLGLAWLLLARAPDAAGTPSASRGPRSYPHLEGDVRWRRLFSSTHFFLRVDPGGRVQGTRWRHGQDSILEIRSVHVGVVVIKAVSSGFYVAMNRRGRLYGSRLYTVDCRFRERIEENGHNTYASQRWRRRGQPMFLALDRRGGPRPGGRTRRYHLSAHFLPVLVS
SIRT5 block – inhibitors of human sirtuin-5 desuccinylase. Purified SirT5, succinyl-peptide AMC, trypsin-coupled fluorescence. Q9NXA8. inhibition, % at 15 µM. AID 652115. 1.1% of 330,000 active; in the data active = inhibition above about 15%
Target sequence (Q9NXA8 whole entry, looked up): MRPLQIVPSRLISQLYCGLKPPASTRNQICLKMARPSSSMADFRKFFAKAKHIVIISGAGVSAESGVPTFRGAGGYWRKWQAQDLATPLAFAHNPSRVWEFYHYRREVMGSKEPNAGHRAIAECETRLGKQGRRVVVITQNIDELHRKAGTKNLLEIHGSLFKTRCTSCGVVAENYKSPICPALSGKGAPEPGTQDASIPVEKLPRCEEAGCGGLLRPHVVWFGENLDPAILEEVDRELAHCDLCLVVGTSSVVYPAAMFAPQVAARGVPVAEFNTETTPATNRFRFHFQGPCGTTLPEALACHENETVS
S100A4 inh HTS – blocks human S100A4 binding to myosin IIA peptide | P26447 | S100A4/TAMRA-MyoIIA peptide fluorescence polarization | inhibition, % at 10.7 µM | 0.14% of 360,000 active | AID 652163;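 active = mean inhibition of at least 70% across replicates, with every replicate also reaching that level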
Target sequence (P26447 whole entry, looked up): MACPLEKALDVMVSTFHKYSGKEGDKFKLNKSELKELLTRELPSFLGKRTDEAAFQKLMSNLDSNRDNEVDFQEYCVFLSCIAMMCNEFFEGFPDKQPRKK
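Material: S100A4 monomer (human). Medium: Calcium-containing HEPES buffer, pH 7.2. Probe or stimulus: labelled myosin peptide probe, 5 nM. Compound dosing: one concentration per compound. Timing: polarization read 5 min after assay mix addition, stable 5–60 min. Benchmarks: DMSO as neutral control, TFP as positive control.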
E-selectin induc – induces E-selectin expression in human endothelial cells; P16581; 0.37% of 260,000 active; activation, % at 7.58 µM; HUVEC E-selectin immunofluorescence imaging; normalized: neutral wells 0, TNF-alpha wells 100; AID 686992;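 active = mean E-selectin-positive cell signal at least 10% of the positive control, reached in at least 60% of replicates, without over 20% cell loss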
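System: HUVEC / Compound: single concentration / Signal: immunofluorescence imaging / Read-out: percent E-selectin-positive cells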
miR-122 sensor – inhibitors of miR-122 in Huh7 cells; Huh7 miR-122 Renilla luciferase sensor, 48 h; neutral wells = 0, positive control = 100; 0.3% of 340,000 active; AID 602342; activation (reporter increase), % at 12.5 µM;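 active = mean replicate activation score at least 90 and every replicate individually at or above 90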;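 also: higher luciferase means less miR-122 activity so hits act as miR-122 inhibitors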
Starred values were filed as active, the others as inactive; ? = inconclusive; . = no result shown; + = active, no number; [ ] = remark or other dose.

SMILES | FGF22 binding | SIRT5 block | S100A4 inh HTS | E-selectin induc | miR-122 sensor
COc1ccc(S(=O)(=O)Nc2ccc3c(c2)C(=O)N([C@@H](C)CO)C[C@H](C)[C@H](CN(C)S(=O)(=O)c2cn(C)cn2)O3)cc1 | 0 | -3 | 2 | -1 | 9[16.7 µM]
C[C@@H]1CCCCO[C@H](CN(C)Cc2ccc(C(F)(F)F)cc2)[C@@H](C)CN([C@H](C)CO)C(=O)c2cc(NS(=O)(=O)c3ccc(Cl)cc3)ccc2O1 | -1 | -1 | -27 | 0 | 2[16.7 µM]
CCOc1cc(/C=C2/SC(=S)NC2=O)ccc1OC(=O)c1ccco1 | 1 | -4 | 11 | . | -2
C[C@H]1CN([C@@H](C)CO)C(=O)c2cc(NS(=O)(=O)c3ccccc3)ccc2O[C@@H]1CN(C)Cc1ccc(Oc2ccccc2)cc1 | 0 | 11 | -8 | 0 | -13[16.7 µM]
CCCCCCCC[n+]1cccc(C(=O)N(CC)CC)c1 | 43* | -5 | -7 | . | .
C(/C=C/c1ccco1)=N/N1CCN(c2ccccc2)CC1 | . | . | . | . | 11
C[C@@H]1CN([C@@H](C)CO)S(=O)(=O)c2ccc(Br)cc2O[C@@H]1CN(C)Cc1ccncc1 | 0 | 1 | 111* | 0 | 22[16.7 µM]
C[C@@H]1CN([C@H](C)CO)S(=O)(=O)c2ccc(/C=C/c3ccccc3)cc2O[C@@H]1CN(C)C | 0 | 4 | -4 | 0 | 16[16.7 µM]
CCn1c(C)nc2cc(C(=O)NNC(=O)Nc3ccc(Cl)c(Cl)c3)ccc21 | 0 | 18* | -5 | 0 | .
Cc1cccc(S(=O)(=O)N2CCCCN3[C@H](C2)[C@H](c2ccc(C#C[C@H](C)O)cc2)[C@@H]3CO)c1 | 0 | 0 | 24 | 0 | 10[16.7 µM]
COc1ccccc1NS(=O)(=O)c1cc(NC(=O)C2CCC2)ccc1N1CCCCC1 | 0 | -6 | -6 | -3 | 78
CCOc1ccc(NS(=O)(=O)c2ccc(NC(=S)NC(=O)C(C)C)cc2)cc1 | . | . | . | . | 115*
C[C@H]1CN([C@@H](C)CO)C(=O)Cc2cc(NS(=O)(=O)c3cccs3)ccc2O[C@H]1CN(C)C(=O)Nc1ccc(F)cc1 | 0 | -2 | -7 | 14 | 2[16.7 µM]
C[C@H](CO)N1C[C@H](C)[C@H](CN(C)CC2CC2)Oc2cc(C#Cc3ccccc3F)ccc2S1(=O)=O | 0 | -1 | -2 | 0 | -10[16.7 µM]
CCOc1ccc(CCN2C(=O)C(=O)N([C@@H](Cc3ccccc3)CN3CCC[C@@H]3CN3C(=O)C(=O)NC[C@@H]3Cc3ccc(O)cc3)C[C@@H]2Cc2ccccc2)cc1 | 0 | 38* | -2 | 0 | -2
COc1ccc(-c2ccc(NC(=O)c3ccco3)cc2)nn1 | 1.8* | -1 | -1 | . | .
O=C(COC(=O)/C=C/c1cccc([N+](=O)[O-])c1)Nc1cccnc1Cl | 0 | . | 2 | 124* | .
CC(C)NC(=O)Nc1cccc2c1O[C@@H](CN(C)Cc1ccc(C(F)(F)F)cc1)[C@H](C)CN([C@H](C)CO)C2=O | 0 | 5 | -15 | 29* | ?
CCN1CCN(c2cc(C)c3cc(NC(=S)NCCN(C)C)ccc3n2)CC1 | 0 | 21* | -20 | 1 | .
CCc1ccc(N2CCN(CCNC(=O)Nc3ccc(OC)cc3)CC2)cc1 | 0 | -2 | -13 | . | .
CCN(CC)c1ccc(NC(=O)COc2ccccc2C#N)cc1S(=O)(=O)Nc1ccccc1OC | 0 | 1 | 0 | -1 | 288*
O=[N+]([O-])c1ccc(C=NNC(=S)Nc2ccc(F)cc2)cc1 | 44* | . | 0 | 0 | .
CC(C)NC(=O)Nc1ccc2c(c1)CC(=O)N([C@H](C)CO)C[C@@H](C)[C@H](CN(C)Cc1ccc(Oc3ccccc3)cc1)O2 | 0 | 1 | -5 | 45* | 4[16.7 µM]
Cc1ccc(NC(=O)/C=C/c2cccc(C(F)(F)F)c2)cc1 | 18* | 2 | -17 | 1 | .
CCOc1ccc(S(=O)(=O)NN2Cc3ccccc3C2=N)cc1 | 0 | 18* | -6 | . | .
SMILES | FGF22 binding | SIRT5 block | S100A4 inh HTS | E-selectin induc | miR-122 sensor
Cc1ccccc1-c1ccc2c(c1)O[C@H](CN(C)C(=O)Nc1ccc(F)cc1)[C@@H](C)CN([C@@H](C)CO)S2(=O)=O | . | . | . | 0 | 24[16.7 µM]
COc1cccc(C#Cc2ccc([C@@H]3[C@@H](CO)N4C(=O)CN(C(C)=O)C[C@@H]34)cc2)c1 | . | -1 | -4 | 0 | .
O=S1(=O)c2ccc(Br)cc2N2CCC[C@H]2CN1Cc1ccccc1 | 0 | . | -1 | 1 | 140*
COCc1cc(C)nc(OCC(=O)N/N=C/c2ccccc2O)c1C#N | 44* | -2 | -2 | . | .
CCN1CCN(C(=O)CN(CC)S(=O)(=O)c2ccc(Cl)cc2)CC1 | . | . | . | . | 4
COc1ccc(C(=O)Nc2ccc3c(c2)C(=O)N(C)C[C@@H](OC)[C@@H](C)CN(C(C)=O)[C@H](C)CO3)cc1 | 0 | 1 | 3 | 0 | 14[16.7 µM]
COc1ccccc1N1N=C(c2ccc([N+](=O)[O-])cc2)CC1c1ccccc1 (centres undefined) | 2.7* | 1 | 11 | . | .
C[C@H]1CN([C@@H](C)CO)C(=O)c2cccc(NC(=O)C3CCOCC3)c2O[C@@H]1CN(C)Cc1ccc2c(c1)OCO2 | 0 | 1 | 10 | . | 28[16.7 µM]
CC(NC(N)=O)C(=O)Nc1ccc(Cl)c(S(=O)(=O)Nc2ccc(Cl)cc2)c1 (centres undefined) | 0 | 1 | 3 | . | .
C=C(C)C(=O)N1CC2(CC(c3cccc(NC(=O)c4ccccc4)c3)=NO2)C[C@@H]1C(N)=O (some centres undefined) | 44* | 2 | -4 | 0 | -6
COc1ccccc1NS(=O)(=O)c1cccc(NC(=O)Nc2ccccc2)c1 | 0 | 0 | 2 | -1 | 68
C[C@H](CO)N1C[C@H](C)[C@H](CN(C)C(=O)Nc2ccc3c(c2)OCO3)Oc2c(NC(=O)C3CCCCC3)cccc2C1=O | 0 | 1 | -4 | 0 | 3[16.7 µM]
C[C@H]1ON(c2ccccc2)[C@@H](c2ccccc2)[C@@H]1C(=O)N1C(=O)OC[C@@H]1c1ccccc1 | -1 | 0 | 11 | . | .
O=C(OCc1cn([C@@H]2C[C@H](c3ccccc3)N(Cc3cccs3)C[C@H]2O)nn1)c1ccccc1 | 44* | . | -3 | 0 | -7
CN(C)c1ccc(O)c2c1CC1CC3[C@@H](N(C)C)C(=O)C(C(N)=O)=C(O)[C@]3(O)C(=O)C1=C2O (some centres undefined) | 0 | 34* | -12 | 5 | -19
COc1ccccc1NC(=O)C1=C(C)NC(=O)NC1c1cccs1 (centres undefined) | 0 | -9 | -2 | . | 6
CC(=O)Nc1cc(S(=O)(=O)Nc2ccc(C)cc2)c(C)cc1C | . | . | . | . | 129*
C[C@H](CO)N1C[C@H](C)[C@@H](CN(C)C(=O)C2CC2)Oc2cc(-c3cccnc3)ccc2S1(=O)=O | . | . | . | 0 | 3[16.7 µM]
CNC(=O)[C@@]1(C)C=C[C@@H](Cc2ccccc2)N1C(=O)OC | . | . | . | 0 | 133*
O=C(C1COc2ccccc2O1)N1CCN(c2ccccc2O)CC1 (centres undefined) | 0 | 17* | 9 | -2 | .
Cc1cc(C(O)c2ncc(-c3ccccc3F)[nH]2)ccc1F (centres undefined) | 0 | 0 | 7 | 0 | 136*
O=C(COC(=O)c1n[nH]c(=O)c2ccccc12)Nc1ccccc1 | 0 | 19* | -1 | 3 | .
CCCCN(CC)CCCNC(=O)CC1Oc2ccccc2NC1=O (centres undefined) | 0 | 17* | 2 | . | 2
CCOC(CNc1cc(C)nc2c(-c3ccccc3OC)c(C)nn12)OCC | 0 | -7 | 2 | 1 | -2
